Test results: ChEMBL document CHEMBL5696442, “Discovery of type II inhibitors of TGFβ-activated kinase 1 (TAK1) and mitogen-activated protein kinase kinase kinase kinase 2 (MAP4K2)” (J Med Chem, 2015)
Activity calls are given as the source filed them. The calls are words filed in the database; no cut-off is given here.

How the values were obtained:
[1] = target: T1, Mitogen-activated protein kinase kinase kinase kinase 2 (Homo sapiens) (UniProt Q12851); test: Inhibition of MAP4K2 Lys1 labeling site in human A-375 cells at 0.5 uM by KiNativ Profiling analysis relative to control; assay type: cell-based
T1 sequence (whole entry): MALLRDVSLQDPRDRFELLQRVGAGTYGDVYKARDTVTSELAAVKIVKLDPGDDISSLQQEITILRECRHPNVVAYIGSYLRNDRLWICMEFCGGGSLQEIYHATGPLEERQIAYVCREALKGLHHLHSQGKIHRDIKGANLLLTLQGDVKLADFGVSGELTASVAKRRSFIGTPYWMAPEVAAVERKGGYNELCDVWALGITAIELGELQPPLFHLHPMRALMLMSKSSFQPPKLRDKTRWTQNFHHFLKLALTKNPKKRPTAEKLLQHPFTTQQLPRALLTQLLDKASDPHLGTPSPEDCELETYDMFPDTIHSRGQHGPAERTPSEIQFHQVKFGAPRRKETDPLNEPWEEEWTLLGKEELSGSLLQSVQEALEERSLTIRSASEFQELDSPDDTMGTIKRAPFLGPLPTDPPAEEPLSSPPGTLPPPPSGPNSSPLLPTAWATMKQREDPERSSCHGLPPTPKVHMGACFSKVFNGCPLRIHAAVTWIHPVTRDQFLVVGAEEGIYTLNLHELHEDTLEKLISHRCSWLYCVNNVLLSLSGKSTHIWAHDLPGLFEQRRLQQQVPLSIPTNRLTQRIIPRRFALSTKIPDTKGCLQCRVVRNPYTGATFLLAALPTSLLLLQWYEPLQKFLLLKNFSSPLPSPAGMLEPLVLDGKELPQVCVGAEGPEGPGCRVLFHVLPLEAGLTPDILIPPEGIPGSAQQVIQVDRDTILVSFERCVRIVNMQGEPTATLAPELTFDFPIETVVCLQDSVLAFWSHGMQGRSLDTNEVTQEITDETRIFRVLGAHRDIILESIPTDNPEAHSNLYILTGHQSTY

[2] = target: T2, Mitogen-activated protein kinase kinase kinase 7 (Homo sapiens) (UniProt O43318); test: Inhibition of TAK1 Lys2 labeling site in human A-375 cells at 0.5 uM by KiNativ Profiling analysis relative to control; assay type: cell-based
T2 sequence (whole entry): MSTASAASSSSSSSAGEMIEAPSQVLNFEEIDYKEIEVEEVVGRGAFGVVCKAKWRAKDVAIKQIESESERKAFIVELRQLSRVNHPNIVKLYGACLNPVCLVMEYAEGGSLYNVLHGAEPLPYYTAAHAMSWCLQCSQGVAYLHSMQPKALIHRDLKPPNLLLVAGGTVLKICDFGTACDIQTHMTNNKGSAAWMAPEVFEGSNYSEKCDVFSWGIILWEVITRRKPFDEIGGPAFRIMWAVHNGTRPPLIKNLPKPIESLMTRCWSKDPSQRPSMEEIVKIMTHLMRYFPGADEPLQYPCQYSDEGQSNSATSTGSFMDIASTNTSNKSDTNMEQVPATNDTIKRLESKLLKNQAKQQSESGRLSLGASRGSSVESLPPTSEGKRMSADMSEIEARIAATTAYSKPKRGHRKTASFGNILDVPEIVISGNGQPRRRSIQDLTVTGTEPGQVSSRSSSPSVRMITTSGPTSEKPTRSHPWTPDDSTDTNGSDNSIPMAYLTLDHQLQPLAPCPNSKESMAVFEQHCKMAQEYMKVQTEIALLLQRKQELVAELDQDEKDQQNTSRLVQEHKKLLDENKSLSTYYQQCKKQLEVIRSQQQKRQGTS

[3] = target: T3, Mitogen-activated protein kinase 9 (Homo sapiens, UniProt P45984); test: Inhibition of JNK2 Lys2 labeling site in human A-375 cells at 0.5 uM by KiNativ Profiling analysis relative to control; assay type: cell-based
T3 sequence (P45984 whole entry, looked up): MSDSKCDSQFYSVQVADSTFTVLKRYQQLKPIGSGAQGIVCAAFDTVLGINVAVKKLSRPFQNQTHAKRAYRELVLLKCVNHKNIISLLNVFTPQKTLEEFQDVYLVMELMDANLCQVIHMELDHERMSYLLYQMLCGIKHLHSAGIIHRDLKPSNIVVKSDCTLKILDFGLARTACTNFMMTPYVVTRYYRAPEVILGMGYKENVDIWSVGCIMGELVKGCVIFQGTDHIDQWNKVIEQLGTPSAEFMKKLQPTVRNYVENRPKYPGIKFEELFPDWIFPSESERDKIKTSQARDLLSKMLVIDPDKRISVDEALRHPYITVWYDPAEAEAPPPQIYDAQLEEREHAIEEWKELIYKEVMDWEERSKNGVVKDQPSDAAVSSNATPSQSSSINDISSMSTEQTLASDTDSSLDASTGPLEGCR

[4] = target: T4, Mitogen-activated protein kinase kinase kinase 7 (Homo sapiens, UniProt O43318); test: Inhibition of TAK1 (unknown origin) Lys2 labeling site by KiNativ Profiling analysis
T4 sequence (O43318 whole entry): T2 sequence (whole entry)

[5] = tested on: MEF; test: Inhibition of IL-1 induced p38 MAPK phosphorylation level in TAK1 deficient mouse MEF cells incubated for 1 hr followed by IL-1 stimulation by Western blot analysis; assay type: functional, cell-based; conditions: dose <= 500.0 nM
Method in brief: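 WT and TAK1-null MEFs were grown in DMEM with 10% FBS and held in 0.1% FBS for 16 h. Compound was added 1 h before mouse IL-1α (5 ng/mL, 10 min). Cells were lysed in ice-cold buffer and extracts cleared at 16000g. Phospho-p38 was detected by Western blot.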

[6] = tested on: MEF; test: Inhibition of TGF-beta induced p38 MAPK phosphorylation level in TAK1 deficient mouse MEF cells incubated for 1 hr followed by TGF-beta stimulation by Western blot analysis; assay type: functional, cell-based; conditions: dose <= 500.0 nM
Method in brief: (§1)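 In serum-starved WT and TAK1–/– MEFs (0.1% FBS, 16 h), inhibitor was added 1 h before TGFβ (50 pM, 45 min). Cleared lysates were immunoblotted for phospho-SMAD2 and phospho-p38.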

[7] = tested on: MEF; test: Inhibition of TGF-beta induced SMAD2 phosphorylation level in TAK1 deficient mouse MEF cells at upto 500 nM incubated for 1 hr followed by TGF-beta stimulation by Western blot analysis; assay type: functional, cell-based; method in brief: as §1
[8] = target: Ribosomal protein S6 kinase alpha-2 (Homo sapiens) (UniProt Q15349); test: Inhibition of RSK3 Protein Kinase Domain in human A-375 cells at 5 uM by KiNativ Profiling analysis relative to control; assay type: cell-based
Ribosomal protein S6 kinase alpha-2 (Homo sapiens), sequence (Q15349 whole entry, the tested form may be a part): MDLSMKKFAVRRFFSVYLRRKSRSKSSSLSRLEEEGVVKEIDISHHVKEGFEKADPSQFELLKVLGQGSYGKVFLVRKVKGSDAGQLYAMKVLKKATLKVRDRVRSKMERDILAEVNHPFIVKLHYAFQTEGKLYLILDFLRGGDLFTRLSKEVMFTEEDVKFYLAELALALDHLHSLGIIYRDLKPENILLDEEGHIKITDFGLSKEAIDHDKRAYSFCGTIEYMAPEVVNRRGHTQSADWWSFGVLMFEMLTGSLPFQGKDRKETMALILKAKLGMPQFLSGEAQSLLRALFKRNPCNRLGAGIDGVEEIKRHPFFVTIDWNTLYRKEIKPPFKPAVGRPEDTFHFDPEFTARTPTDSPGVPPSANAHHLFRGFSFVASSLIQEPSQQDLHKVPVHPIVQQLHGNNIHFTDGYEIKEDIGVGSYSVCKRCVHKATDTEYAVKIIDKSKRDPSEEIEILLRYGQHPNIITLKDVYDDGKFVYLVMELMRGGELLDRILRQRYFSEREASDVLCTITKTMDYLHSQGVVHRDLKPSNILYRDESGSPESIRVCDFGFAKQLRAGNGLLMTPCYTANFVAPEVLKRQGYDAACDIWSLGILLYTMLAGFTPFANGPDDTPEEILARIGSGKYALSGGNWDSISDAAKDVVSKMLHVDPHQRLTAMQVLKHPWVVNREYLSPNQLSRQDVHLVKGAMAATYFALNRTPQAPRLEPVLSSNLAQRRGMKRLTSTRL
Method in brief: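 Live A375 melanoma cells treated with compound at 5 or 0.5 μM, then lysed. Lysate kinases were labeled with a lysine-reactive ATP or ADP-biotin probe. Inhibition was read as protection of labeling sites from the probe.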

[9] = target: Cyclin-dependent kinase 1 (Homo sapiens) (UniProt P06493); test: Inhibition of CDC2 Lys2 labeling site harbouring VLHRDLKPQNLLIDDKGTIK in human A-375 cells at 0.05 uM by KiNativ Profiling analysis relative to control; assay type: cell-based
Cyclin-dependent kinase 1 (Homo sapiens), sequence (P06493 whole entry, looked up): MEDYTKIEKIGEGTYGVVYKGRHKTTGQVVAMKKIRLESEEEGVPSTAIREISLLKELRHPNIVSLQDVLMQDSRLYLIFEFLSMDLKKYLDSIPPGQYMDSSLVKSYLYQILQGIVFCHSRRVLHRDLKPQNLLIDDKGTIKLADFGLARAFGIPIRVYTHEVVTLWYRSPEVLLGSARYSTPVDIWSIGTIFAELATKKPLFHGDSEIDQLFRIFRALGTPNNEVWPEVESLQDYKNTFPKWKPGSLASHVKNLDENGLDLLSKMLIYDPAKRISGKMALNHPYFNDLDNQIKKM

[10] = target: Serine/threonine-protein kinase WNK3 (Homo sapiens) (UniProt Q9BYP7); test: Inhibition of Wnk3 Lys2 labeling site in human A-375 cells at 0.05 uM by KiNativ Profiling analysis relative to control; assay type: cell-based
Serine/threonine-protein kinase WNK3 (Homo sapiens), sequence (Q9BYP7 whole entry): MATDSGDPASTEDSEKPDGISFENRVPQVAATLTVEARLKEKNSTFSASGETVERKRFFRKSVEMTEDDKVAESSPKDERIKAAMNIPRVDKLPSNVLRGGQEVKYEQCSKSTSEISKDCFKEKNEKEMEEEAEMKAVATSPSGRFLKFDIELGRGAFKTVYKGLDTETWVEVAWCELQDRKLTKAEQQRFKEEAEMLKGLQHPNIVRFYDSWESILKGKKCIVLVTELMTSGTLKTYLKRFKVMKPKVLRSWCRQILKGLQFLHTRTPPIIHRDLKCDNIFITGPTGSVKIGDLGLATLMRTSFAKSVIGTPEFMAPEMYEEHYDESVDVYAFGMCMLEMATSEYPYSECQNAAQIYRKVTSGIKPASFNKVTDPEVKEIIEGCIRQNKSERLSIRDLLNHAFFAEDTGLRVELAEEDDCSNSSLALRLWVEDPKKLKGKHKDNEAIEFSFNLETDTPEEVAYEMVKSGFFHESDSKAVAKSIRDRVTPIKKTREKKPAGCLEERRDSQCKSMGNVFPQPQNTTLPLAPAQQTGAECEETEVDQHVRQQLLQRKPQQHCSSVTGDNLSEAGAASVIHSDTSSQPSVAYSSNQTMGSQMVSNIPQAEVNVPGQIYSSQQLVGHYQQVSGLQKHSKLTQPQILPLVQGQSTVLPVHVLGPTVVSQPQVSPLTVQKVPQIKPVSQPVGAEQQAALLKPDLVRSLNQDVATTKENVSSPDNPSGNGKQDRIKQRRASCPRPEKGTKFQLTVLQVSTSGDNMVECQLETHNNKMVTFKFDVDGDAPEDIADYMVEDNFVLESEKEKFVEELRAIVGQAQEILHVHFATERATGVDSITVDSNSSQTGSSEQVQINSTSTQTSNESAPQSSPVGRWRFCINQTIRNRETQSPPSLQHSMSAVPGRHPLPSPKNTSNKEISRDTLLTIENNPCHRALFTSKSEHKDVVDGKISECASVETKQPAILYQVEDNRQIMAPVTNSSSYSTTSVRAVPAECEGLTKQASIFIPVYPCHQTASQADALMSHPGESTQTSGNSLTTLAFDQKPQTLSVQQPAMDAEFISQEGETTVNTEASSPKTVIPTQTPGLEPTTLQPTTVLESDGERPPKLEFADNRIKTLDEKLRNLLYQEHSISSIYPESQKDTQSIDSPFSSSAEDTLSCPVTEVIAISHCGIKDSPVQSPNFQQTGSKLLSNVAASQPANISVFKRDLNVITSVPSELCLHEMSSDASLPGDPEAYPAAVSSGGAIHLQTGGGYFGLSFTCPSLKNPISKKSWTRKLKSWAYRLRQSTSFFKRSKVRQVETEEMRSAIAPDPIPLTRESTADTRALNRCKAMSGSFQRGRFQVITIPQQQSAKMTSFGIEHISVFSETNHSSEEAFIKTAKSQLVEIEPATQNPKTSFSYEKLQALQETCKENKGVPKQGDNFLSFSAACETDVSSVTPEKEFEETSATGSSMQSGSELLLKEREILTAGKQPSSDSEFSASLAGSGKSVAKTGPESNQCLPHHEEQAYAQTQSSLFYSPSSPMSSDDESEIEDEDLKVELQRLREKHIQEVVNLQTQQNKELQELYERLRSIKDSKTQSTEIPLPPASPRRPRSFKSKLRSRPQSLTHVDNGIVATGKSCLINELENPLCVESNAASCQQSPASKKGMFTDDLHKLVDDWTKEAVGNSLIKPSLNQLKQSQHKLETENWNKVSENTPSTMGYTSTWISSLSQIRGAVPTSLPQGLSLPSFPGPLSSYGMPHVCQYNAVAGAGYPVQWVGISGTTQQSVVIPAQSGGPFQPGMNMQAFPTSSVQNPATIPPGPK

[11] = target: Serine/threonine-protein kinase WNK2 (Homo sapiens) (UniProt Q9Y3S1); test: Inhibition of Wnk2 ACT labeling site in human A-375 cells at 0.05 uM by KiNativ Profiling analysis relative to control; assay type: cell-based
[12] = target: T5, Mitogen-activated protein kinase kinase kinase kinase 2 (Homo sapiens, UniProt Q12851); test: Inhibition of MAP4K2 (unknown origin) Lys1 labeling site by KiNativ Profiling analysis
T5 sequence (Q12851 whole entry): T1 sequence (whole entry)

[13] = target: Tyrosine-protein kinase ABL2 (Homo sapiens, UniProt P42684); test: Inhibition of ARG ACT labeling site in human Huh-7 cell lysate at 1 uM by KiNativ Profiling analysis relative to control; assay type: subcellular
Tyrosine-protein kinase ABL2, sequence (P42684 whole entry): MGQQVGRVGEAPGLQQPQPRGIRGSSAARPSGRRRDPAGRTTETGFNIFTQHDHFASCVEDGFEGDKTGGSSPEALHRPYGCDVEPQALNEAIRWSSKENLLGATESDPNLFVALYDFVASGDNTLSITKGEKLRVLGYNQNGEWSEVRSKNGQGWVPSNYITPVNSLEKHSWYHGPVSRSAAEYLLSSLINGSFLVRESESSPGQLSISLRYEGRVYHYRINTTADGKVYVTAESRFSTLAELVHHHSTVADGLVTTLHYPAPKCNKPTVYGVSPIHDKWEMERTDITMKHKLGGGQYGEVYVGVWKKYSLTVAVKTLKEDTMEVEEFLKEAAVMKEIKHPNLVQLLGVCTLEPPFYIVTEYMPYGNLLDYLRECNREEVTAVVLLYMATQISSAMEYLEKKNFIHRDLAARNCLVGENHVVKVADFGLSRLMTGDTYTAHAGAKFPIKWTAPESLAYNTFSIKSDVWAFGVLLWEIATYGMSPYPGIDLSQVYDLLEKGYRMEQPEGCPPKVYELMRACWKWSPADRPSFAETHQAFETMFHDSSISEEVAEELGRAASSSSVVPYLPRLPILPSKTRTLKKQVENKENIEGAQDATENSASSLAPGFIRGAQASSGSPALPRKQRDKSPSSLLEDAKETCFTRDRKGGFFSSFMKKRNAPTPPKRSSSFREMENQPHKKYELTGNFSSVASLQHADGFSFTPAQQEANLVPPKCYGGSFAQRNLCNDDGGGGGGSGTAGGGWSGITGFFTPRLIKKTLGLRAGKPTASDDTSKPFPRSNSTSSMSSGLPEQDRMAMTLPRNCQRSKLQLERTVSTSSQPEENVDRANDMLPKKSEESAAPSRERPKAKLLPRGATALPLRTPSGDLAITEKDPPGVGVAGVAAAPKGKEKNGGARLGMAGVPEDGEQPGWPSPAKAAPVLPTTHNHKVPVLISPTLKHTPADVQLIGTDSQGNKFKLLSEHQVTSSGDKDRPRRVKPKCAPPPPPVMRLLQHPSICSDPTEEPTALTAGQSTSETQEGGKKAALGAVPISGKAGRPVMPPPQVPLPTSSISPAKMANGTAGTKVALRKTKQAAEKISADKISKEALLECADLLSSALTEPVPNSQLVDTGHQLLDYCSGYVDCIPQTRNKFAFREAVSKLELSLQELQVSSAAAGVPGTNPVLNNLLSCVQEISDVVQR

[14] = target: T3, Mitogen-activated protein kinase 9; test: Inhibition of JNK2 Lys2 labeling site in human Huh-7 cell lysate at 1 uM by KiNativ Profiling analysis relative to control; assay type: subcellular
[15] = target: Tyrosine-protein kinase CSK (Homo sapiens, UniProt P41240); test: Inhibition of CSK ACT labeling site harbouring VSDFGLTKEASSTQDTGKLPVK in human Huh-7 cell lysate at 1 uM by KiNativ Profiling analysis relative to control; assay type: subcellular
Tyrosine-protein kinase CSK, sequence (P41240 2-450 limits assumed): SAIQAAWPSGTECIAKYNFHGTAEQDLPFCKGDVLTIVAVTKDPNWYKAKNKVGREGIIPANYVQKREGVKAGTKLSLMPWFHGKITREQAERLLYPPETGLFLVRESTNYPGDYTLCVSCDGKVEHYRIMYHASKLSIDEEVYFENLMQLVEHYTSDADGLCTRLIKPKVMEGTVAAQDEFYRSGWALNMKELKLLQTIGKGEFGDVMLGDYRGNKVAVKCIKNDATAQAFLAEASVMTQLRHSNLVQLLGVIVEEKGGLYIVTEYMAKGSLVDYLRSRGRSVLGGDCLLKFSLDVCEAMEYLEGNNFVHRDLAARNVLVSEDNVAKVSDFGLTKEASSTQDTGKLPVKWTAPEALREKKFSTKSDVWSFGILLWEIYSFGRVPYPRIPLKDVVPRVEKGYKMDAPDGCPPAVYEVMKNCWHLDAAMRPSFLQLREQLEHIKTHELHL

| SMILES | inhibition [1] | inhibition [2] | inhibition [3] | IC50 [4] | inhibition [5] | inhibition [6] | inhibition [7] | inhibition [8] | inhibition [9] | inhibition [10] | inhibition [11] | IC50 [12] | inhibition [13] | inhibition [14] | inhibition [15] |
| --- | --- | --- | --- | --- | --- | --- | --- | --- | --- | --- | --- | --- | --- | --- | --- |
| CCN1CCN(Cc2ccc(NC(=O)c3ccc(C)c(Oc4ccnc5[nH]ccc45)c3)cc2C(F)(F)F)CC1 | > 99.5% | 97.1% | 73.7% | 149 nM | Dose-Dependent Effect | Dose-Dependent Effect | Active | 5.8% | -2.9% | -3.5% | 10.3% | – | – | – | – |
| CNc1cc(Oc2cc(C(=O)Nc3cc(-n4cnc(C)c4)cc(C(F)(F)F)c3)ccc2C)ncn1 | 79.7% | 29.3% | – | > 1110 nM | Dose-Dependent Effect | Dose-Dependent Effect | inactive | – | – | – | – | 129 nM | 59.7% | 18.4% | 0.3% |
| CNc1cc(Oc2cc(C(=O)Nc3cc(N4CCN(C)CC4)cc(C(F)(F)F)c3)ccc2C)ncn1 | 85.3% | 7% | – | 2700 nM | Dose-Dependent Effect | Dose-Dependent Effect | inactive | – | – | – | – | 37.2 nM | 49.4% | 7% | 7.9% |
| CCN1CCN(Cc2ccc(NC(=O)c3ccc(C)c(/C=C/c4cnc5[nH]ccc5c4OC)c3)cc2C(F)(F)F)CC1 | – | – | 40.6% | 41 nM | – | – | – | 20% | 6.4% | 7.1% | 10.1% | 98 nM | – | – | – |
